# In the RNAGym collection of RNA variant scans (doi:10.1126/science.aae0568):
# Variants at the floor of the assay were thinned out.
# B1: tRNA (parent)
# chain: GUUCCGUUGGCGUAAUGGUAACGCGUCUCCCUCCUAAGGAGAAGACUGCGGGUUCGAGUCCCGUACGGAACG
# Variants of: B1
# Assay: yeast fitness relative to wild type (ratio to wild type); higher = fitter; tRNA-Arg(CCU), competitive growth, 37 C, YPD
# In short: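 Genotype frequency changes were the basis for Darwinian fitness relative to wild type. The frequencies came from 100-nucleotide paired-end sequencing of gene amplicons from the start population and each end population of pooled yeast strains with tRNA-Arg(CCU) gene variants at the native locus. Competition ran in YPD at 37°C for 24 hours in six replicates, genotypes needed ≥ 100 starting reads, and estimates < 0.5 were set to 0.5.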
row,Variant,yeast fitness
1,U8C A40C C55G,≤ 0.5
2,U8C C27U A42U,0.552
3,U8C C27A A40G C46G C62G,≤ 0.5
4,U8C G9C C49U G68U,≤ 0.5
5,U8C G12A G63A,≤ 0.5
6,U8C A42U C62U A65C,0.534
7,U8C C46U C49G,0.701
8,U8C A20U A57G,≤ 0.5
9,U8G A21U C27G A65C,≤ 0.5
10,U8C C11U C27A C30G C46U U47A,0.603
11,U8C G39C U47C C60A C61G A69U,≤ 0.5
12,U8C A15C A21U,≤ 0.5
13,U8C C22U C29U,≤ 0.5
14,U8C C55A,0.739
15,U8C A40G C55U A65C,≤ 0.5
16,U8C C22U C31U C60A,≤ 0.5
17,U8G A21C G50A G56A,≤ 0.5
18,U8C A15C C34U A57C,≤ 0.5
19,U8C G25C C33A,≤ 0.5
20,U8C G48C G52A C66A,≤ 0.5
21,U8C A57U,0.788
22,U8C A57G,0.856
23,U8C A57C,0.599
24,U8C U26A,0.884

row,Variant,yeast fitness
1,U8C G23A C30U C55A,≤ 0.5
2,U8C G12A,0.714
3,U8C C22G U47C U53G,≤ 0.5
4,U8C C22U C30U C33U A45C,≤ 0.5
5,U8C A14U C30A C61U C62A A70G,0.532
6,U8C U16C C24U U28C U47A C55U,≤ 0.5
7,U8C C49G A57G,0.531
8,U8C U19G A45C,≤ 0.5
9,U8C C33U A70U,≤ 0.5
10,U8C G38C U64A C66U,≤ 0.5
11,U8C C33A C55G A69C,≤ 0.5
12,U8C G23A C34A A42U C46A A57C,≤ 0.5
13,U8C U13G C22U,0.529
14,U8C C29A A37G,0.616
15,U8G C11G U32A,0.642
16,U8C A21U G67C A69U,≤ 0.5
17,U8C A20G C33A G44A C61U,≤ 0.5
18,U8C C27U,0.792
19,U8C C27G,0.647
20,U8C C27A,0.791
21,U8C U13A C24U C29G C33A U47A C55U A65C A69G,≤ 0.5
22,U8C G18C A20U C49G,≤ 0.5
23,U8C A42U A70G,0.729
24,U8C C27G C29A A70G,≤ 0.5

row,Variant,yeast fitness
1,U8C G44A,1.01
2,U8C C61G,0.678
3,U8C C46A G50C,0.567
4,U8C C31U,1.07
5,U8C C11U A21G,0.7
6,U8A U59C,0.748
7,U8C C11G G58U,≤ 0.5
8,U8C U13A A65G,0.716
9,U8C C27U U28G C33G A36G,≤ 0.5
10,U8C C33U,0.728
11,U8G A15C,0.598
12,U8G A45C,0.537
13,U8G A45G,0.632
14,U8C C29G A37G G67C,0.573
15,U8C A45G,0.906
16,U8A U47C A57C U64C,≤ 0.5
17,U8C U26G A42C,0.703
18,U8C G17C G58C,≤ 0.5
19,U8C A20G C34G C66U,0.696
20,U8C U28A,0.901
21,U8C C22U A69C,0.505
22,U8G A43C C61U,≤ 0.5
23,U8C C29A A65C C66G,≤ 0.5
24,U8C G23A A65C,0.571

row,Variant,yeast fitness
1,U8C A20U A21U U26G C31A U53A A69C,≤ 0.5
2,U8C C24G C55A,≤ 0.5
3,U8C C27U U32A C66U G67C,≤ 0.5
4,U8C A43C,0.939
5,U8C G18A A45U G67C,0.552
6,U8C U13A C22A A42U,≤ 0.5
7,U8C U54G U64A,0.543
8,U8G A14U A15U A20C C60U A69C,≤ 0.5
9,U8C A14G U32A,0.538
10,U8C C22A,0.932
11,U8C C22U,0.768
12,U8C A57U C61U,0.536
13,U8G A20U A36C A65G,≤ 0.5
14,U8C G67C,0.953
15,U8C G67A,0.85
16,U8A U28A C66U,≤ 0.5
17,U8C C46G G67A,0.674
18,U8C A15U G38C G39A A43C C60G A65C,≤ 0.5
19,U8G A20G G58U A65G G67A,≤ 0.5
20,U8C A40C C62G,≤ 0.5
21,U8G A21G C29U U32C,≤ 0.5
22,U8C C24A C46G G63A,0.597
23,U8C C22U U53A,≤ 0.5
24,U8C A45U U59C,0.57

row,Variant,yeast fitness
1,U8C C29A C34G A36G A37G A40C U47A U64C,≤ 0.5
2,U8C G18C A21C U47A G48C U54G A65C,≤ 0.5
3,U8G A21G C27A U35A C62A A65C,0.568
4,U8C A15U U28A C33G,≤ 0.5
5,U8C C60A,0.737
6,U8C C49U C61A,≤ 0.5
7,U8C C24A,0.616
8,U8C C27U C62U,0.736
9,U8C A65G,0.929
10,U8C A65C,0.964
11,U8A U26C A43U C55U,≤ 0.5
12,U8C G10C A15C A43C,≤ 0.5
13,U8G A14G A21G C27A U35A C62A A65C,≤ 0.5
14,U8C C29G U35G C61U,≤ 0.5
15,U8C U32C C46G G67C,≤ 0.5
16,U8C U28A A37G G41C,≤ 0.5
17,U8C A43C C49G,0.597
18,U8C A14U C22G C30U U54C,≤ 0.5
19,U8C C11G C46U,≤ 0.5
20,U8C U16A A21U C24G G48C,≤ 0.5
21,U8C A20G C66U,0.624
22,U8C U13C A36U G38A A65C,≤ 0.5
23,U8C C30G C33G,≤ 0.5
24,U8G C11A C24A C29A C34U C61G A65C,≤ 0.5

row,Variant,yeast fitness
1,U8C G50A,0.773
2,U8C C22A U53A,≤ 0.5
3,U8C U28G C46G C49U A69C,≤ 0.5
4,U8C G9C C49U,≤ 0.5
5,U8C C22A A36C G63A G67C,≤ 0.5
6,U8C C11A A20U C66U,≤ 0.5
7,U8C G41C A69U,0.637
8,U8C C27A A42C,0.532
9,U8C G52A,0.765
10,U8C C30G C46A U47G C49A G52A G58C U64G A65G,≤ 0.5
11,U8C A14U C22G C30U,0.581
12,U8C G25A A36C A70G,0.624
13,U8C C11A C30A,≤ 0.5
14,U8C A14C G18A C31U A45G,≤ 0.5
15,U8C G10C C46U C66U,≤ 0.5
16,U8A U32G A37G G63U A70U,≤ 0.5
17,U8C G9A A42G,0.514
18,U8C A42G C49G C62A,≤ 0.5
19,U8A U28A C31G C60A,≤ 0.5
20,U8C G9A A20C G68C,0.527
21,U8C C55U G63A,0.552
22,U8C A65U A69C,0.615
23,U8C G51C G58C,≤ 0.5
24,U8C A15C C31A,≤ 0.5

row,Variant,yeast fitness
1,U8C C30A C31U U54C,≤ 0.5
2,U8A U28C,0.738
3,U8C G12C U32G A42U,≤ 0.5
4,U8G A14U U16C A40U G48C,≤ 0.5
5,U8C C31A A42G A43G G68C,0.559
6,U8C U13A U32C A69U,0.677
7,U8C C22U C27U G58C,≤ 0.5
8,U8G A37U G52A A57C C60A,≤ 0.5
9,U8C,1.03
10,U8G,0.711
11,U8G A37C G68A,≤ 0.5
12,U8C C22G C55G,≤ 0.5
13,U8C A36U G38A G68C,≤ 0.5
14,U8G A21C A43U U59A G63A,≤ 0.5
15,U8C U16C,0.861
16,U8C G10A A40G,0.551
17,U8C C22U C34A,0.952
18,U8C C11U,1.02
19,U8C C11G,0.686
20,U8C C11A,0.698
21,U8G A40U G52A A69U,≤ 0.5
22,U8G A21U C62U,≤ 0.5
23,U8C A15G U19A C29A A36G G51A,≤ 0.5
